ChEMBL document CHEMBL1158602, “Dihydro-pyrano[2,3-b]pyridines and tetrahydro-1,8-naphthyridines as CB1 receptor inverse agonists: synthesis, SAR and biological evaluation” (Bioorg Med Chem Lett, 2010)

How the values were obtained:
[1] = target: Cannabinoid receptor 1 (Homo sapiens, UniProt P21554); experiment: Binding affinity to human CB1 receptor
[2] = target: Cannabinoid receptor 2 (Homo sapiens, UniProt P34972); experiment: Binding affinity to human CB2 receptor
[3] = Oral bioavailability in rat at 1 mg/kg, iv after 4 hrs; type: ADME, organism-based; settings: in vivo
[4] = Half life in rat at 1 mg/kg, iv after 4 hrs; type: ADME, organism-based; set-up: dose 1 mg/kg, route intravenous; settings: in vivo
[5] = Clearance in rat plasma at 1 mg/kg, iv after 4 hrs; type: ADME, organism-based; set-up: dose 1 mg/kg, route intravenous
[6] = Drug level in rat brain at 1 mg/kg, iv after 4 hrs; type: ADME, organism-based; set-up: dose 1 mg/kg, route intravenous; settings: read-out: Drug uptake
How it was run: (§1)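 Rats given 1 mg/kg intravenously; brain and plasma drug concentrations measured 4 h after dosing, and the brain/plasma ratio taken from these levels.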

[7] = Drug level in rat plasma at 1 mg/kg, iv after 4 hrs; type: ADME, organism-based; set-up: dose 1 mg/kg, route intravenous; settings: read-out: Drug uptake; how it was run: as §1
[8] = Ratio of drug level in brain to plasma in rat at 1 mg/kg, iv after 4 hrs; type: ADME, organism-based; set-up: dose 1 mg/kg, route intravenous; settings: brain and plasma; how it was run: as §1

Sequence of Cannabinoid receptor 2 (P34972 whole entry): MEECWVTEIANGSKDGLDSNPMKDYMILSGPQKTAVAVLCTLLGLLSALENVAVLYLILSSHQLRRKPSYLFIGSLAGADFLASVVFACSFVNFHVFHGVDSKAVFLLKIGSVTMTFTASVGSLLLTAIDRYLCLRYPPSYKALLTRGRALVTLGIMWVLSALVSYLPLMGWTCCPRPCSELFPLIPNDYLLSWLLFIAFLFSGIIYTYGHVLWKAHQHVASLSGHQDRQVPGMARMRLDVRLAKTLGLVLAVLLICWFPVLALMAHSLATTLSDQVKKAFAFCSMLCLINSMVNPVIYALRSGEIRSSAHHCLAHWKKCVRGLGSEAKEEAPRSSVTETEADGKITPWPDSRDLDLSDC
Sequence of Cannabinoid receptor 1 (P21554 whole entry): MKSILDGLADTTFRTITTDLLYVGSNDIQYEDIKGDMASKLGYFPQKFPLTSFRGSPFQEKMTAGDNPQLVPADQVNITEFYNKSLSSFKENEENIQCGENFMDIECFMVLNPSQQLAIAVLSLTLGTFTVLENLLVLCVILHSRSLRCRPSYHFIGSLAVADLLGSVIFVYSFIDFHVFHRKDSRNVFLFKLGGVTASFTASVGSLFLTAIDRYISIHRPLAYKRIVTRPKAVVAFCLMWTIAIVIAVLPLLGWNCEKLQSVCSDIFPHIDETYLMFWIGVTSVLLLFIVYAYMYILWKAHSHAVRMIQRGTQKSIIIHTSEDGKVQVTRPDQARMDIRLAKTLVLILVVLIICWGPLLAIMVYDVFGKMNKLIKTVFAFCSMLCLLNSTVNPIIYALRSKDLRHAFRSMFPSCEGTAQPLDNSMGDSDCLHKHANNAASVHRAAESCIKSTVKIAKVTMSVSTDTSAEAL

SMILES	IC50 [1] [nM]	IC50 [2] [nM]	also measured
CN1CCC2(CC1)CC(=O)c1cc(-c3ccc(Cl)cc3)c(-c3ccccc3Cl)nc1O2	790	> 2000	–
O=C(CO)NC1CC2(CCCCC2)Oc2nc(-c3ccccc3Cl)c(-c3ccc(Cl)cc3)cc21 (racemic)	0.3	4200	bioavailability [3]: 13%; half-life [4]: 0.8 h; clearance [5]: 34 mL/min/kg; concentration at 4 h [6]: 27 nM; concentration at 4 h [7]: 16 nM; Kp at 4 h [8]: 1.7
CC1(C)CC(NC(=O)CO)c2cc(-c3ccc(Cl)cc3)c(-c3ccc(Cl)cc3Cl)nc2O1 (single isomer, unassigned; enantiomer 2) [N-(6-(4-CHLOROPHENYL)-7-(2,4-DICHLOROPHENYL)-2,2-DIMETHYL-3,4-DIHYDRO-2H-PYRANO[2,3-B]PYRIDIN-4-YL)-2-HYDROXYACETAMIDE (ENANTIOMERIC MIX)]	670	6610	–
C[C@H](O)C(=O)NC1CC2(CCCCC2)Oc2nc(-c3ccccc3Cl)c(-c3ccc(Cl)cc3)cc21 (stereo in doubt; 12f) [(2S)-N-(7'-(2-CHLOROPHENYL)-6'-(4-CHLOROPHENYL)-3',4'-DIHYDROSPIRO[CYCLOHEXANE-1,2'-PYRANO[2,3-B]PYRIDINE]-4'-YL)-2-HYDROXYPROPANAMIDE (ENANTIOMERIC MIX)]	13	10000	–
CC1(C)CC(NC(=O)C(C)(C)CO)c2cc(-c3ccc(Cl)cc3)c(-c3ccc(Cl)cc3Cl)nc2O1 (single isomer, unassigned; enantiomer 1) [N-(6-(4-CHLOROPHENYL)-7-(2,4-DICHLOROPHENYL)-2,2-DIMETHYL-3,4-DIHYDRO-2H-PYRANO[2,3-B]PYRIDIN-4-YL)-3-HYDROXY-2,2-DIMETHYLPROPANAMIDE (ENANTIOMERIC MIX)]	2.1	570	–
O=C1CC2(CCCCC2)Oc2nc(-c3ccccc3Cl)c(-c3ccc(Cl)cc3)cc21	8.2	8300	–
CC1(C)CC(=O)c2cc(-c3ccc(Cl)cc3)c(-c3ccc(Cl)cc3Cl)nc2O1	47	1300	–
O=C1CC2(CCSCC2)Oc2nc(-c3ccccc3Cl)c(-c3ccc(Cl)cc3)cc21	4.9	8000	–
CC1CC(=O)c2cc(-c3ccc(Cl)cc3)c(-c3ccccc3Cl)nc2O1 (racemic)	21	6300	–
C[C@H](O)C(=O)NC1CC2(CCCCC2)Oc2nc(-c3ccccc3Cl)c(-c3ccc(Cl)cc3)cc21 (stereo in doubt; 12e) [(2S)-N-(7'-(2-CHLOROPHENYL)-6'-(4-CHLOROPHENYL)-3',4'-DIHYDROSPIRO[CYCLOHEXANE-1,2'-PYRANO[2,3-B]PYRIDINE]-4'-YL)-2-HYDROXYPROPANAMIDE (ENANTIOMERIC MIX)]	0.4	1800	–
O=C1CC2(CCS(=O)(=O)CC2)Oc2nc(-c3ccccc3Cl)c(-c3ccc(Cl)cc3)cc21	15	4100	–
COC1CC(C)(C)Oc2nc(-c3ccc(Cl)cc3Cl)c(-c3ccc(Cl)cc3)cc21 (racemic)	19	3790	–
CC(C)(C)C1CC(=O)c2cc(-c3ccc(Cl)cc3)c(-c3ccccc3Cl)nc2O1 (racemic)	1.9	3400	–
CCC1(CC)CC(=O)c2cc(-c3ccc(Cl)cc3)c(-c3ccccc3Cl)nc2O1	15	4200	–
CC(C)(CO)NC(=O)C1CC(C)(C)Oc2nc(-c3ccc(Cl)cc3Cl)c(-c3ccc(Cl)cc3)cc21 (single isomer, unassigned; enantiomer 1) [6-(4-CHLOROPHENYL)-7-(2,4-DICHLOROPHENYL)-N-(1-HYDROXY-2-METHYLPROPAN-2-YL)-2,2-DIMETHYL-3,4-DIHYDRO-2H-PYRANO[2,3-B]PYRIDINE-4-CARBOXAMIDE (ENANTIOMERIC MIX)]	14	5150	–
CC1(C)CC(N)c2cc(-c3ccc(Cl)cc3)c(-c3ccc(Cl)cc3Cl)nc2O1 (racemic)	110	7760	–
CC1(C)CC(NC(=O)C(C)(C)CO)c2cc(-c3ccc(Cl)cc3)c(-c3ccc(Cl)cc3Cl)nc2O1 (single isomer, unassigned; enantiomer 2) [N-(6-(4-CHLOROPHENYL)-7-(2,4-DICHLOROPHENYL)-2,2-DIMETHYL-3,4-DIHYDRO-2H-PYRANO[2,3-B]PYRIDIN-4-YL)-3-HYDROXY-2,2-DIMETHYLPROPANAMIDE (ENANTIOMERIC MIX)]	34	7600	–
O=C1CC(c2cccc(F)c2)Oc2nc(-c3ccccc3Cl)c(-c3ccc(Cl)cc3)cc21 (racemic)	1.7	> 2000	–

SMILES	IC50 [1] [nM]	IC50 [2] [nM]	also measured
CC1(C)CC(NC(=O)CO)c2cc(-c3ccc(Cl)cc3)c(-c3ccc(Cl)cc3Cl)nc2O1 (single isomer, unassigned; enantiomer 1) [N-(6-(4-CHLOROPHENYL)-7-(2,4-DICHLOROPHENYL)-2,2-DIMETHYL-3,4-DIHYDRO-2H-PYRANO[2,3-B]PYRIDIN-4-YL)-2-HYDROXYACETAMIDE (ENANTIOMERIC MIX)]	1.7	4780	–
C[C@@H](O)C(=O)NC1CC(C)(C)Oc2nc(-c3ccc(Cl)cc3Cl)c(-c3ccc(Cl)cc3)cc21 (single isomer, unassigned)	–	–	bioavailability [3]: 100%; half-life [4]: 7.9 h; clearance [5]: 4 mL/min/kg; concentration at 4 h [6]: 122 nM; concentration at 4 h [7]: 321 nM; Kp at 4 h [8]: 0.38
O=C1CC2(CCCC2)Oc2nc(-c3ccccc3Cl)c(-c3ccc(Cl)cc3)cc21	23	3000	–
CC1(C)CC(NC(=O)CCO)c2cc(-c3ccc(Cl)cc3)c(-c3ccc(Cl)cc3Cl)nc2O1 (single isomer, unassigned; enantiomer 2) [N-(6-(4-CHLOROPHENYL)-7-(2,4-DICHLOROPHENYL)-2,2-DIMETHYL-3,4-DIHYDRO-2H-PYRANO[2,3-B]PYRIDIN-4-YL)-3-HYDROXYPROPANAMIDE (ENANTIOMERIC MIX)]	14	5400	–
CC1(C)CC(NC(=O)CO)c2cc(-c3ccc(Cl)cc3)c(-c3ccccc3Cl)nc2O1 (single isomer, unassigned; enantiomer 1) [N-(7-(2-CHLOROPHENYL)-6-(4-CHLOROPHENYL)-2,2-DIMETHYL-3,4-DIHYDRO-2H-PYRANO[2,3-B]PYRIDIN-4-YL)-2-HYDROXYACETAMIDE (ENANTIOMERIC MIX)]	46	> 2000	–
CC(C)(CO)NC(=O)C1CC(C)(C)Oc2nc(-c3ccc(Cl)cc3Cl)c(-c3ccc(Cl)cc3)cc21 (single isomer, unassigned; enantiomer 2) [6-(4-CHLOROPHENYL)-7-(2,4-DICHLOROPHENYL)-N-(1-HYDROXY-2-METHYLPROPAN-2-YL)-2,2-DIMETHYL-3,4-DIHYDRO-2H-PYRANO[2,3-B]PYRIDINE-4-CARBOXAMIDE (ENANTIOMERIC MIX)]	150	7450	–
C[C@@H](O)C(=O)NC1CC2(CCCCC2)Oc2nc(-c3ccccc3Cl)c(-c3ccc(Cl)cc3)cc21 (single isomer, unassigned; enantiomer 1)	0.2	3600	–
CC1(C)CC(=O)c2cc(-c3ccc(Cl)cc3)c(-c3ccccc3Cl)nc2O1	120	2300	–
CC(C)C1CC(=O)c2cc(-c3ccc(Cl)cc3)c(-c3ccccc3Cl)nc2O1 (racemic)	3.2	3300	–
CC(=O)NC1CC2(CCCCC2)Oc2nc(-c3ccccc3Cl)c(-c3ccc(Cl)cc3)cc21 (racemic)	1.3	3900	–
CC(C)(O)C(=O)NC1CC2(CCCCC2)Oc2nc(-c3ccccc3Cl)c(-c3ccc(Cl)cc3)cc21 (single isomer, unassigned; enantiomer 2) [N-(7'-(2-CHLOROPHENYL)-6'-(4-CHLOROPHENYL)-3',4'-DIHYDROSPIRO[CYCLOHEXANE-1,2'-PYRANO[2,3-B]PYRIDINE]-4'-YL)-2-HYDROXY-2-METHYLPROPANAMIDE (ENANTIOMERIC MIX)]	18	12000	–
CC1(C)CC(NC(=O)CO)c2cc(-c3ccc(Cl)cc3)c(-c3ccccc3Cl)nc2O1 (single isomer, unassigned) [N-(7-(2-CHLOROPHENYL)-6-(4-CHLOROPHENYL)-2,2-DIMETHYL-3,4-DIHYDRO-2H-PYRANO[2,3-B]PYRIDIN-4-YL)-2-HYDROXYACETAMIDE (ENANTIOMERIC MIX)]	360	10100	–
CC1(C)CC(C(N)=O)c2cc(-c3ccc(Cl)cc3)c(-c3ccc(Cl)cc3Cl)nc2O1 (single isomer, unassigned; enantiomer 1) [6-(4-CHLOROPHENYL)-7-(2,4-DICHLOROPHENYL)-2,2-DIMETHYL-3,4-DIHYDRO-2H-PYRANO[2,3-B]PYRIDINE-4-CARBOXAMIDE (ENANTIOMERIC MIX)]	97	2480	–
CC1(C)CC(C(N)=O)c2cc(-c3ccc(Cl)cc3)c(-c3ccc(Cl)cc3Cl)nc2O1 (single isomer, unassigned; enantiomer 2) [6-(4-CHLOROPHENYL)-7-(2,4-DICHLOROPHENYL)-2,2-DIMETHYL-3,4-DIHYDRO-2H-PYRANO[2,3-B]PYRIDINE-4-CARBOXAMIDE (ENANTIOMERIC MIX)]	220	> 2000	–
CC1(C)CC(O)c2cc(-c3ccc(Cl)cc3)c(-c3ccc(Cl)cc3Cl)nc2O1 (racemic)	130	4950	–
C[C@@H](O)C(=O)NC1CC2(CCCCC2)Oc2nc(-c3ccccc3Cl)c(-c3ccc(Cl)cc3)cc21 (stereo in doubt; 12h) [(2R)-N-(7'-(2-CHLOROPHENYL)-6'-(4-CHLOROPHENYL)-3',4'-DIHYDROSPIRO[CYCLOHEXANE-1,2'-PYRANO[2,3-B]PYRIDINE]-4'-YL)-2-HYDROXYPROPANAMIDE (ENANTIOMERIC MIX)]	2	3400	–
CC1(C)CC(C)(O)c2cc(-c3ccc(Cl)cc3)c(-c3ccc(Cl)cc3Cl)nc2O1 (racemic)	80	2920	–
